Shown are actives, neighbours in structure and some others; about 2.4% of the full set was active somewhere.
NTR1 ag: agonists of human neurotensin receptor NTR1; P30989; NTR1-U2OS beta-arrestin-GFP spot imaging, agonist mode; activation, % at 20 µM; actives 0.17% (n = 330,000); AID 493036;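 active = activation at or above 40% of the spot to cytoplasm intensity ratio, with at least 20 cells analyzed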
TAG inh: triacylglycerol accumulation inhibition | H9c2 cells, Nile Red lipid (TAG) fluorescence; cells loaded with 200 µM oleic acid | inhibition, % at 12.5 µM | actives 0.66% (n = 230,000) | AID 651582;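 active = pattern-corrected inhibition of lipid staining of at least 50% with the nuclear-stain viability signal not falling by more than 50%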
Tb MetRS inh: blocks T. brucei methionyl-tRNA synthetase activity; purified T. brucei MetRS, ATP depletion, Kinase-Glo luminescence; inhibition, % at 11.9 µM; actives 0.4% (n = 360,000);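 active = inhibition above a per-plate cutoff of the control wells' mean inhibition plus 3 SD, cut at about 5.5% in these data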
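System: purified T. brucei MetRS enzyme / Detection: Kinase-Glo luciferase luminescence reporting remaining unconsumed ATP / Medium: HEPES buffer with MgCl2, KCl, DTT, spermine, BSA, pyrophosphatase / Replication: singlicate, one well per compound / Evaluation: percent inhibition relative to median high and low control wells / Schedule: 2 h aminoacylation at 25 °C after 15 min preincubation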
MC4R antagonist: antagonists of human melanocortin 4 receptor (MC4R). inhibition, % at 6.5 µM. actives 0.48% (n = 360,000). MC4R-expressing cells, MTII-stimulated cAMP, LANCE TR-FRET. P32245;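 active = inhibition above its plate's cutoff, the mean of tested wells on that plate plus 3 SD, cut at about 29% in these data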
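material = U2OS cells stably expressing human melanocortin 4 receptor (MC4R) | also added = Melanotan II challenge | dosing = single nominal compound dose of 6.5 µM | detection = TR-FRET with Eu-cAMP and labeled anti-cAMP, 671 nm | replication = singlicate | timing = compound 30 min, challenge 1 h, detection 1 h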
MC4R barr agon: agonists of human melanocortin 4 receptor (MC4R) beta-arrestin | activation, % at 8.9 µM | U2OS MC4R beta-arrestin complementation, luminescence; percent of melanotan II response, DMSO zero | actives 0.98% (n = 360,000);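 active = activation above a per-plate cutoff, the mean activation of sample wells on that plate plus 3 SD, cut at about 8% in these data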
aDG glyco up: alpha-DG glycosylation activation | Pro5-aDG cells, alpha-DG glycosylation AlphaScreen (IIH6); 0% Pro5, 100% B10-LARGE cell signal | activation, % at 10 µM | actives 0.22% (n = 360,000);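 active = activation of at least 8% versus controls, or a plate z-score of at least 8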;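 note: Pro5 are CHO cells carrying HIG-tagged alpha-DG that lacks glycosylation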
NTR1 ag conf: confirmation of agonists of human NTR1; shares compounds with NTR1 ag; NTR1-U2OS beta-arrestin-GFP translocation imaging; activation, % at 20 µM; actives 38% (n = 480); AID 504550;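 active = mean activation at 20 µM of at least 40%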
cAMP nonselect: counter-screen for MC4R antagonists: nonselective cAMP signaling inhibitors | AID 602193 | actives 26% (n = 1,600) | shares compounds with MC4R antagonist | inhibition, % at 6.5 µM | parental U2OS, forskolin cAMP, LANCE TR-FRET;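 active = mean inhibition over triplicates above the low-control well mean plus 3 SD, set per campaign, cut at about 13% in these data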;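 note: signal is single emission at 671 nm which falls as cellular cAMP rises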
MC4R antag conf: human MC4R cAMP antagonism confirmation; shares compounds with MC4R antagonist; MC4R-expressing cells, MTII-stimulated cAMP, TR-FRET; inhibition, % at 6.5 µM; actives 27% (n = 1,600); AID 602195; in the data active = inhibition above about 29%
MC4R barr ag: human MC4R beta-arrestin agonism confirmation. shares compounds with MC4R barr agon. U2OS MC4R beta-arrestin recruitment, luminescence; scaled DMSO 0%, Melanotan II 100%. activation, % at 8.9 µM. actives 31% (n = 2,400);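 active = mean activation across replicates above the hit cutoff set in the earlier primary screen, cut at about 8% in these data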
MOR DOR agonist: counter-screen for MC4R agonists: agonists of mu-delta opioid heterodimer | shares compounds with MC4R barr agon | U2OS PathHunter beta-arrestin, beta-gal luminescence; percent of deltorphin B response, DMSO zero | activation, % at 9.2 µM | actives 5.8% (n = 2,400);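 active = mean activation across replicates exceeds the hit threshold derived in the earlier primary screen, cut at about 18% in these data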
Target sequence (P35372 whole entry, looked up): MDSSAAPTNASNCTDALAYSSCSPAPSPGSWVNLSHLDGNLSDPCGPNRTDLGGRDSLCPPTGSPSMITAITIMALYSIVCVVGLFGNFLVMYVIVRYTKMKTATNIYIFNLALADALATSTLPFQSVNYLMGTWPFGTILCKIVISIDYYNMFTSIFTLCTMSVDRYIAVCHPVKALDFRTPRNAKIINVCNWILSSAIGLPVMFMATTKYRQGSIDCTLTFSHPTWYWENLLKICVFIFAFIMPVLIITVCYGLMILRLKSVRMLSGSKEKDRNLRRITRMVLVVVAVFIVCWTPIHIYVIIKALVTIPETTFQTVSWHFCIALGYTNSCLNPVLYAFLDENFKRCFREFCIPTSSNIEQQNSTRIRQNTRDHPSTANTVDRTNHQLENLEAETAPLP
Target sequence (P41143 whole entry, looked up): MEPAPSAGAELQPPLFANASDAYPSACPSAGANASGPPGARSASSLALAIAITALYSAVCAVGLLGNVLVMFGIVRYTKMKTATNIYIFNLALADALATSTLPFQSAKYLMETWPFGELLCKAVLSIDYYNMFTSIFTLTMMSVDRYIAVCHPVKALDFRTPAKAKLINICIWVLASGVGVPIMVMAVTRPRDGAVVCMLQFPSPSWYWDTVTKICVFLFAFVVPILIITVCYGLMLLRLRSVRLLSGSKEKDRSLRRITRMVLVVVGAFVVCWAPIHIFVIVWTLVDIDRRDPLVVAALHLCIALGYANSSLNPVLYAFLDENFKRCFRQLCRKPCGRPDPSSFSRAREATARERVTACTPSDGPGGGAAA
TbMetRS confirm: Trypanosoma brucei MetRS inhibition confirmed; shares compounds with Tb MetRS inh; actives 93% (n = 1,400); inhibition, % at 11.9 µM; AID 624412; T. brucei MetRS enzyme, luminescence (ATP depletion); in the data active = inhibition above about 7%
Jurkat tox: kills Jurkat cells in T. brucei MetRS counterscreen | actives 12% (n = 1,400) | AID 624413 | Jurkat cells viability, ATP luminescence | inhibition, % at 8.3 µM | shares compounds with Tb MetRS inh; in the data active = inhibition above about 15%
TbMetRS FP orth: T. brucei MetRS inhibition, orthogonal assay; shares compounds with Tb MetRS inh; purified T. brucei MetRS, fluorescence polarization; inhibition, % at 11.9 µM; actives 44% (n = 1,400); AID 651607; in the data active = inhibition above about 17%
H9c2 TAG conf: triacylglycerol accumulation inhibition, confirmation. shares compounds with TAG inh. H9c2 lipid accumulation, Nile Red fluorescence; cells loaded with 200 µM oleic acid. inhibition, % at 12.5 µM. actives 71% (n = 990);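 active = mean inhibition across replicates of 40% or more; inactive = mean inhibition below 40%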
A number is an active result; – = inactive; · = no result given.

SMILES	NTR1 ag	TAG inh	Tb MetRS inh	MC4R antagonist	MC4R barr agon	aDG glyco up	others
CC(=O)OC1CCC2(C)C(CCC3C4CC=C(C(C)=O)C4(C)OC(=O)CC32)C1 (centres undefined)	·	–	–	42	–	–	cAMP nonselect=31;MC4R antag conf=–
NC(CCc1ccccc1)c1csc(Nc2cnccn2)n1 (centres undefined)	·	–	–	–	–	–
O=C(N/N=C/c1c[nH]c2ccccc12)C1CC1(c1ccccc1)c1ccccc1 (centres undefined)	54.2	·	–	–	19.5	–	NTR1 ag conf=40.7;MC4R barr ag=16.5;MOR DOR agonist=–
CCOC(=O)Cc1csc(NC(=O)CCN2C(=O)c3cccc([N+](=O)[O-])c3C2=O)n1	–	·	–	44.1	–	–	cAMP nonselect=–;MC4R antag conf=–
CO/N=C(\c1nonc1N)N1CCN(c2ccc(Cl)cc2[N+](=O)[O-])CC1	57.6	–	16.1	–	–	–	NTR1 ag conf=–;TbMetRS confirm=24.4;Jurkat tox=–;TbMetRS FP orth=21.3
CCN(C)C1CN(Cc2cn(Cc3ccc(F)cc3)nn2)S(=O)(=O)C1 (centres undefined)	·	·	–	·	·	–
Cc1ccccc1CN1C(=O)c2ccccc2C1c1nnnn1-c1ccc2c(c1)OCCO2 (centres undefined)	·	·	–	·	·	–
CC1=NNC(=O)/C1=C\c1cn(-c2ccccc2)nc1-c1ccc(Cl)cc1	101.2	·	–	31.2	17.2	–	NTR1 ag conf=78.1;cAMP nonselect=–;MC4R antag conf=–;MC4R barr ag=33.5;MOR DOR agonist=–
Cc1ccc(CN2CCC(c3cc(-c4ccc(Cl)cc4)n[nH]3)CC2)cc1	60.9	·	–	–	10.5	–	NTR1 ag conf=–;MC4R barr ag=19.1;MOR DOR agonist=–
COC(=O)COc1ccc(S(=O)(=O)N2CCN(c3ccc(F)cc3)CC2)cc1	–	·	–	31	–	–	cAMP nonselect=16;MC4R antag conf=46
O=C(c1cc(COc2ccc3ncccc3c2)on1)N1CCCC1	–	–	–	–	–	–
CCCCOc1ncnc2c1[nH]c1ccc(OCC)cc12	–	·	–	–	–	–
Cc1cccc(NC(=O)c2nc[nH]c2C(=O)N[C@@H](CCCCNC(=O)OC(C)(C)C)C(=O)OC(C)(C)C)c1	–	–	–	–	–	–
O=[N+]([O-])c1ccc(N2CCN(Cc3ccccc3)CC2)c2c1no[n+]2[O-]	·	–	–	–	–	–
COc1ccc2c(c1)CCO[C@]21O[C@H](CCO)C[C@H](O)[C@H]1O	·	–	–	–	–	–
Cc1ccc(-n2cccc2/C=C2\C(=N)N3N=C(C(C)C)SC3=NC2=O)cc1	–	·	–	73	–	–	cAMP nonselect=–;MC4R antag conf=–
NC(=O)c1ccccc1OCCOc1ccc(Br)cc1	–	·	–	–	–	–
N#Cc1c(-c2ccccc2)cc(C2CC2)nc1SCC(=O)O	–	·	–	–	–	–
O=C1CC(N(CCc2ccccc2)C(=S)Nc2ccccc2)C(=O)N1c1ccc(Br)cc1 (centres undefined)	60.2	·	96.6	–	–	–	NTR1 ag conf=–;TbMetRS confirm=98.8;Jurkat tox=–;TbMetRS FP orth=129.7
Oc1ccc(C[C@@H]2CNC(=S)N2CCCCC2CCCCC2)cc1	44.0	–	–	–	13.6	–	NTR1 ag conf=–;MC4R barr ag=10.7;MOR DOR agonist=–
Cc1n[nH]c(=S)n1/N=C/c1ccc(OCc2ccc(Cl)cc2Cl)cc1	–	·	–	–	–	–
C/C(=N\NC(=O)c1cc(C)nc2ccccc12)c1ccccn1	–	–	–	–	–	–
COc1ccccc1-c1csc(C(C)(O)c2ccccc2)n1 (centres undefined)	·	–	–	–	–	–
CCOc1ccc(C(=O)Nc2nnc(NC(=S)Nc3ccccc3)s2)cc1	60.7	50.7	–	–	–	–	NTR1 ag conf=45.7;H9c2 TAG conf=41.7
O=S(=O)(NCc1ccco1)c1cnc(Cl)c(Br)c1	–	·	–	42	–	–	cAMP nonselect=30;MC4R antag conf=67
SMILES	NTR1 ag	TAG inh	Tb MetRS inh	MC4R antagonist	MC4R barr agon	aDG glyco up	others
COc1ccc2[nH]c3c(N4CCc5ccccc5C4)ncnc3c2c1	–	–	–	–	–	–
CCOC(=O)c1c(NC(C)=O)sc2c(OCC(O)CN(CC)CC)c(Br)ccc12 (centres undefined)	53.1	68.7	–	–	–	–	NTR1 ag conf=46.7;H9c2 TAG conf=47.2
COc1ccc(CCNC(=O)c2cc(-c3ccccn3)nc3c(Cl)cccc23)cc1OC	–	–	–	–	–	–
Cc1cc(C)c(S(=O)(=O)/N=C2\C=C(Nc3ccc(C(=O)O)cc3)C(=O)c3ccccc32)c(C)c1	–	·	–	–	–	–
CCCCOc1ccc(/C=N/NC(=S)Nc2cccc(C)c2C)cc1	–	–	–	–	–	–
O=C(CN1C(=O)C2CC=CCC2C1=O)N1CCN(c2ccc([N+](=O)[O-])cc2)CC1 (centres undefined)	–	–	–	31	–	–	cAMP nonselect=–;MC4R antag conf=–
COc1cc(/C=N/Nc2cc(C)nc(NS(=O)(=O)c3ccc(C)cc3)n2)ccc1O	·	–	–	–	–	–
COc1ccc(C(=O)OCCN=C2NS(=O)(=O)c3ccccc32)cc1OC	–	·	–	30.2	–	–	cAMP nonselect=–;MC4R antag conf=–

High-throughput results from PubChem.
